Laboratory results: ChEMBL document CHEMBL4673173, “Cyrene(TM) is a green alternative to DMSO as a solvent for antibacterial drug discovery against ESKAPE pathogens” (RSC Med Chem, 2020)
≈ marks a conversion by molar mass, not a printed value. Structures can show the parent of a compound that is named as a salt. Calls of active or inactive are those of the source. The rule behind the calls is not given here. Bridge positions count the residues as written; N and C are the ends. Square brackets hold non-standard residues; d marks the D form. Peptide text beside a SMILES is read from it. * marks the point of attachment. X1 = CC[C@H](C)CCCCC(=O)*; Dab = NCC[C@H](N)C(=O)O

How the values were obtained:
Enterococcus faecalis [1] = test: microbe, parasite or virus in culture; assay type: functional; conditions: ATCC 51299
Staphylococcus aureus [2] = test: microbe, parasite or virus in culture; assay type: functional; conditions: ATCC 43300
Staphylococcus aureus [3] = test: microbe, parasite or virus in culture; assay type: functional; conditions: ATCC 43300; remark: listed apart in the source
Enterococcus faecalis [4] = test: microbe, parasite or virus in culture; assay type: functional; conditions: ATCC 51299; remark: listed apart in the source
Klebsiella pneumoniae [5] = conditions: 700603
Klebsiella pneumoniae [6] = conditions: 700603; remark: listed apart in the source
Acinetobacter baumannii [7] = conditions: ATCC 19606 = CIP 70.34 = JCM 6841
Acinetobacter baumannii [8] = conditions: ATCC 19606 = CIP 70.34 = JCM 6841; remark: listed apart in the source
Pseudomonas aeruginosa [9] = conditions: ATCC 27893
Pseudomonas aeruginosa [10] = conditions: ATCC 27893; remark: listed apart in the source
Escherichia coli [11] = conditions: ATCC 25922
Escherichia coli [12] = conditions: ATCC 25922; remark: listed apart in the source
Acinetobacter baumannii [13] = test: Antibacterial activity against Acinetobacter baumannii ATCC 19606 using cyrene as solvent by broth microdilution method; assay type: functional; conditions: ATCC 19606 = CIP 70.34 = JCM 6841
Acinetobacter baumannii [14] = test: Antibacterial activity against Acinetobacter baumannii ATCC 19606 using DMSO as solvent by broth microdilution method; assay type: functional; conditions: ATCC 19606 = CIP 70.34 = JCM 6841
Pseudomonas aeruginosa [15] = test: Antibacterial activity against Pseudomonas aeruginosa ATCC 27893 using cyrene as solvent by broth microdilution method; assay type: functional
Pseudomonas aeruginosa [16] = test: Antibacterial activity against Pseudomonas aeruginosa ATCC 27893 using DMSO as solvent by broth microdilution method; assay type: functional
Escherichia coli [17] = test: Antibacterial activity against Escherichia coli ATCC 25922 using cyrene as solvent by broth microdilution method; assay type: functional
Escherichia coli [18] = test: Antibacterial activity against Escherichia coli ATCC 25922 using DMSO as solvent by broth microdilution method; assay type: functional
Enterococcus faecalis [19] = conditions: ATCC 51299
Enterococcus faecalis [20] = conditions: ATCC 51299; remark: listed apart in the source
Klebsiella pneumoniae [21] = test: Antibacterial activity against Klebsiella pneumoniae ATCC 700603 using cyrene as solvent by broth microdilution method; assay type: functional
Klebsiella pneumoniae [22] = test: Antibacterial activity against Klebsiella pneumoniae ATCC 700603 using DMSO as solvent by broth microdilution method; assay type: functional
Staphylococcus aureus [23] = conditions: ATCC 43300
Staphylococcus aureus [24] = conditions: ATCC 43300; remark: listed apart in the source
Klebsiella pneumoniae [25] = test: Antibacterial activity against Klebsiella pneumoniae ATCC 700603 by broth microdilution method; assay type: functional
Outline: (§1)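 Antibiotics were dissolved as stock solutions in either DMSO or Cyrene™, neat or mixed with water, at 5–10 mM (stock). Each drug was tested in parallel with both vehicles. Growth inhibition was read as MIC80 […]. NA means no activity at the highest concentration tested.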

Pseudomonas aeruginosa [26] = test: Antibacterial activity against Pseudomonas aeruginosa […] by broth microdilution method; assay type: functional
Outline: as §1

Acinetobacter baumannii [27] = test: Antibacterial activity against Acinetobacter baumannii ATCC 19606 by broth microdilution method; assay type: functional, ATCC 19606 = CIP 70.34 = JCM 6841
Outline: as §1

Escherichia coli [28] = test: Antibacterial activity against Escherichia coli ATCC 25922 by broth microdilution method; assay type: functional
Outline: as §1

Enterococcus faecalis [29] = test: Antibacterial activity against Enterococcus faecalis ATCC 51299 by broth microdilution method; assay type: functional
Outline: as §1

Staphylococcus aureus [30] = test: Antibacterial activity against Staphylococcus aureus ATCC 43300 by broth microdilution method; assay type: functional
Outline: as §1

SMILES	MIC80 (Enterococcus faecalis [1]) [µM]	MIC80 (Staphylococcus aureus [2]) [µM]	MIC80 (Staphylococcus aureus [3]) [µM]	MIC80 (Enterococcus faecalis [4]) [µM]	MIC80 (Klebsiella pneumoniae [5])	MIC80 (Klebsiella pneumoniae [6])	MIC80 (Acinetobacter baumannii [13]) [µM]	MIC80 (Acinetobacter baumannii [14]) [µM]	MIC80 (Pseudomonas aeruginosa [15]) [µM]	MIC80 (Pseudomonas aeruginosa [16]) [µM]	MIC80 (Escherichia coli [17]) [µM]	MIC80 (Escherichia coli [18]) [µM]	MIC80 (Enterococcus faecalis [19])	MIC80 (Enterococcus faecalis [20])	MIC80 (Klebsiella pneumoniae [21]) [µM]	MIC80 (Klebsiella pneumoniae [22]) [µM]	other results
CN[C@H](CC(C)C)C(=O)N[C@H]1C(=O)N[C@@H](CC(N)=O)C(=O)N[C@H]2C(=O)N[C@H]3C(=O)N[C@H](C(=O)N[C@H](C(=O)O)c4cc(O)cc(O)c4-c4cc3ccc4O)[C@H](O)c3ccc(c(Cl)c3)Oc3cc2cc(c3O[C@@H]2O[C@H](CO)[C@@H](O)[C@H](O)[C@H]2O[C@H]2C[C@](C)(N)[C@H](O)[C@H](C)O2)Oc2ccc(cc2Cl)[C@H]1O [VANCOMYCIN HYDROCHLORIDE]	13	0.39	0.39	13	inactive	inactive											MIC80 (Acinetobacter baumannii [7]): inactive; MIC80 (Acinetobacter baumannii [8]): inactive; MIC80 (Pseudomonas aeruginosa [9]): inactive; MIC80 (Pseudomonas aeruginosa [10]): inactive; MIC80 (Escherichia coli [11]): inactive; MIC80 (Escherichia coli [12]): inactive
CN(C)[C@@H]1C(O)=C(C(N)=O)C(=O)[C@@]2(O)C(O)=C3C(=O)c4c(O)cccc4[C@@](C)(O)[C@H]3C[C@@H]12 [TETRACYCLINE]		0.78 (≈ 0.347 µg/mL)	0.78 (≈ 0.347 µg/mL)		inactive	inactive	12.5 (≈ 5.56 µg/mL)	25 (≈ 11.1 µg/mL)	25 (≈ 11.1 µg/mL)	25 (≈ 11.1 µg/mL)	3.13 (≈ 1.39 µg/mL)	3.13 (≈ 1.39 µg/mL)	inactive	inactive			
NC[C@H]1O[C@H](O[C@H]2[C@H](O)[C@@H](O[C@H]3O[C@H](CO)[C@@H](O)[C@H](N)[C@H]3O)[C@H](N)C[C@@H]2N)[C@H](N)C[C@@H]1O [TOBRAMYCIN]							3.1 (≈ 1.45 µg/mL)	3.1 (≈ 1.45 µg/mL)	1.6 (≈ 0.748 µg/mL)	1.6 (≈ 0.748 µg/mL)	0.78 (≈ 0.365 µg/mL)	0.78 (≈ 0.365 µg/mL)	inactive	inactive	13 (≈ 6.08 µg/mL)	13 (≈ 6.08 µg/mL)	MIC80 (Staphylococcus aureus [23]): inactive; MIC80 (Staphylococcus aureus [24]): inactive
CC1(C)S[C@@H]2[C@H](NC(=O)Cc3ccccc3)C(=O)N2[C@H]1C(=O)O [PENICILLIN G SODIUM]		34	34		inactive	inactive							inactive	inactive			MIC80 (Acinetobacter baumannii [7]): inactive; MIC80 (Acinetobacter baumannii [8]): inactive; MIC80 (Pseudomonas aeruginosa [9]): inactive; MIC80 (Pseudomonas aeruginosa [10]): inactive; MIC80 (Escherichia coli [11]): inactive; MIC80 (Escherichia coli [12]): inactive
CC[C@H](C)CCCCC(=O)N[C@@H](CCN)C(=O)N[C@H](C(=O)N[C@@H](CCN)C(=O)N[C@H]1CCNC(=O)[C@H]([C@@H](C)O)NC(=O)[C@H](CCN)NC(=O)[C@H](CCN)NC(=O)[C@H](CC(C)C)NC(=O)[C@@H](Cc2ccccc2)NC(=O)[C@H](CCN)NC1=O)[C@@H](C)O (X1-[Dab]T[Dab][Dab][Dab][dF]L[Dab][Dab]T; lactam 4-C)							1.6 (≈ 1.93 µg/mL)	1.6 (≈ 1.93 µg/mL)	3.1 (≈ 3.73 µg/mL)	3.1 (≈ 3.73 µg/mL)	1.6 (≈ 1.93 µg/mL)	1.6 (≈ 1.93 µg/mL)	inactive	inactive	1.6 (≈ 1.93 µg/mL)	1.6 (≈ 1.93 µg/mL)	MIC80 (Staphylococcus aureus [23]): inactive; MIC80 (Staphylococcus aureus [24]): inactive
O=C1CC[C@H]2CO[C@@H]1O2																	MIC80 (Klebsiella pneumoniae [25]): 8 %v/v; MIC80 (Pseudomonas aeruginosa [26]): 8 %v/v; MIC80 (Acinetobacter baumannii [27]): 8 %v/v; MIC80 (Escherichia coli [28]): 5 %v/v; MIC80 (Enterococcus faecalis [29]): 4 %v/v; MIC80 (Staphylococcus aureus [30]): 8 %v/v
C[C@H]1COc2c(N3CCN(C)CC3)c(F)cc3c(=O)c(C(=O)O)cn1c23 [LEVOFLOXACIN]	0.19 (≈ 0.0687 µg/mL)	0.78 (≈ 0.282 µg/mL)	0.78 (≈ 0.282 µg/mL)	0.39 (≈ 0.141 µg/mL)			0.39 (≈ 0.141 µg/mL)	0.39 (≈ 0.141 µg/mL)	1.6 (≈ 0.578 µg/mL)	1.6 (≈ 0.578 µg/mL)	0.019 (≈ 0.00687 µg/mL)	0.019 (≈ 0.00687 µg/mL)			0.78 (≈ 0.282 µg/mL)	0.78 (≈ 0.282 µg/mL)	
O=C(O)c1cn(C2CC2)c2cc(N3CCNCC3)c(F)cc2c1=O [CIPROFLOXACIN HYDROCHLORIDE]	0.39	1.6	1.6	0.39			1.6	1.6	0.39	0.39					0.39	0.39	
C[S+](C)[O-] [DIMETHYL SULFOXIDE]																	MIC80 (Klebsiella pneumoniae [25]): 16 %v/v; MIC80 (Pseudomonas aeruginosa [26]): 16 %v/v; MIC80 (Acinetobacter baumannii [27]): 16 %v/v; MIC80 (Escherichia coli [28]): 10 %v/v; MIC80 (Enterococcus faecalis [29]): 8 %v/v; MIC80 (Staphylococcus aureus [30]): 16 %v/v
